Test results published in the RNAGym collection of RNA variant scans (doi:10.1126/science.aae0568).
Fewer inactive variants are shown than the library holds.

B1: tRNA (parent)
chain: GUUCCGUUGGCGUAAUGGUAACGCGUCUCCCUCCUAAGGAGAAGACUGCGGGUUCGAGUCCCGUACGGAACG

Variants of: B1
Experiment: yeast fitness relative to wild type (ratio to wild type); higher = fitter; tRNA-Arg(CCU), competitive growth, 37 C, YPD
Procedure, shortened: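 Changes in genotype frequencies gave Darwinian fitness relative to wild type. Frequencies were read by 100-nucleotide paired-end sequencing of gene amplicons before and after pooled Saccharomyces cerevisiae strains, carrying tRNA-Arg(CCU) gene variants at the native locus, were competed in YPD at 37°C for 24 hours in six replicates. A genotype was kept only with ≥ 100 starting reads, and estimates < 0.5 were set to 0.5.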

G9A C33U A42C A69U and U19C U28C C29G A57U cannot be ordered by yeast fitness: no more than 0.5 for the first, no more than 0.5 for the second.

Compared with C11G C30G C31G U32A C66U, C5G A20U G68C is lower in yeast fitness: 0.551 for the first, no more than 0.5 for the second.

Compared with G6A C27A C30U G41C A43U C49A, U28G C30G A40C A42U G67A is lower in yeast fitness: 0.52 for the first, no more than 0.5 for the second.

Compared with G17C G23C, C11A G18A C49A C62G is lower in yeast fitness: 0.517 for the first, no more than 0.5 for the second.

Compared with C11U G44A, A14C C60G A70U is lower in yeast fitness: 1.03 for the first, no more than 0.5 for the second.

C4A A21U G52A and C4U U28G C61U C62U cannot be ordered by yeast fitness: no more than 0.5 for the first, no more than 0.5 for the second.

C33G C66A and A21C G23U G48C cannot be ordered by yeast fitness: no more than 0.5 for the first, no more than 0.5 for the second.

First: G17A C22A U35C A45C C46U
Second: C11U G18A A37G
The yeast fitness of the first is higher: 0.537 for the first, no more than 0.5 for the second.

Compared with U32A C33G, C30A C46U G52A C55U is lower in yeast fitness: 0.706 for the first, no more than 0.5 for the second.

Compared with C4U A37U C66A, C4A U8C U59A is lower in yeast fitness: 0.542 for the first, no more than 0.5 for the second.

U8C A40G C55U A65C and C31U A37G G68C cannot be ordered by yeast fitness: no more than 0.5 for the first, no more than 0.5 for the second.

A14G A20C C33A A70G and C22G C30G G50A A57U cannot be ordered by yeast fitness: no more than 0.5 for the first, no more than 0.5 for the second.

A14C G18A C22G A57U C61G and C30G U32A A40G C61G cannot be ordered by yeast fitness: no more than 0.5 for the first, no more than 0.5 for the second.

First: G23A C31U A70U
Second: A21G C27G G63A
The yeast fitness of the first is higher: 0.528 for the first, no more than 0.5 for the second.

Compared with C61U G67A, C24U G44A is higher in yeast fitness: 0.649 for the first, 0.912 for the second.

Going from A14U C29G U53C U54G to U8A C66G G68C, the yeast fitness falls from 0.571 to no more than 0.5.

Going from C24G G25C C30G U32C A70C to U2G C29G A43C, the yeast fitness rises from 0.533 to 0.548.

First: G25C A69U
Second: A36G A37C A43G
The yeast fitness of the first is higher: 0.929 for the first, 0.63 for the second.

Compared with G39C U47A G58A G63A, U19A C24A is higher in yeast fitness: no more than 0.5 for the first, 0.598 for the second.

Compared with A43G G56A, A21C A57C is lower in yeast fitness: 0.86 for the first, 0.548 for the second.

Going from C5U C27G G38A to C4A A15G, the yeast fitness rises from 0.515 to 0.844.

Going from C27U U53C to U19A C24U A69U, the yeast fitness rises from 0.617 to 0.746.

Going from C11U C49U A65G to G12C C49U G52C A57C A65C, the yeast fitness falls from 0.76 to 0.53.

C5U A42G G56C and G38C A42C A65C cannot be ordered by yeast fitness: no more than 0.5 for the first, no more than 0.5 for the second.

Going from C22G C29G C46U to G6C A43U, the yeast fitness rises from 0.568 to 0.831.

C22U C30U A37G G48C C55G and A20U C24A A57C cannot be ordered by yeast fitness: no more than 0.5 for the first, no more than 0.5 for the second.

Compared with U26C G56C, C11A C24U C34A A37U is lower in yeast fitness: 0.697 for the first, no more than 0.5 for the second.

First: U28C G50U
Second: A15U U26A C29G G50A C61G G63C
The yeast fitness of the first is higher: 0.602 for the first, 0.57 for the second.

Compared with G18A A20C C34U A36U G39C, U7C A65U A69C is lower in yeast fitness: 0.539 for the first, 0.532 for the second.

Going from G25C G39A to C11A C66U, the yeast fitness falls from 0.787 to 0.569.

C34A A45U C46A G50A U54C C55G and C27U A36C U54A C62U cannot be ordered by yeast fitness: no more than 0.5 for the first, no more than 0.5 for the second.

First: C4G A21G C27A G38C
Second: U8A C24A C30U C31U G48C
The yeast fitness of the first is lower: no more than 0.5 for the first, 0.58 for the second.

Going from C24U U59C A69C to U19C A36C U47A G48C U54G A65C, the yeast fitness falls from 0.618 to no more than 0.5.

First: U7A A43U
Second: G6A G68C A69G
The yeast fitness of the first is higher: 0.622 for the first, 0.568 for the second.

First: U3C C4G U8G A42G C62G A65C
Second: U32C U35C C49G
The yeast fitness of the first is lower: no more than 0.5 for the first, 0.545 for the second.

A14U U26A C33A G63A and C5A C22A C27G A43U C60A cannot be ordered by yeast fitness: no more than 0.5 for the first, no more than 0.5 for the second.

Compared with G38A G68C, U8C A14U G48C A70C is lower in yeast fitness: 0.823 for the first, no more than 0.5 for the second.

Compared with C4U U7A G50C, U47C A69C is higher in yeast fitness: no more than 0.5 for the first, 1.07 for the second.

Compared with U7G A45C G51C U53C, C29U G41C is higher in yeast fitness: no more than 0.5 for the first, 0.776 for the second.

Going from C55G G58A A69C to G25A A42C, the yeast fitness rises from no more than 0.5 to 0.868.

Going from U3G C30G A40C C46U C49U G68C to G25C C62G, the yeast fitness rises from no more than 0.5 to 0.877.

Compared with U2A U16G G18C, A40U A45G C60A is lower in yeast fitness: 0.614 for the first, no more than 0.5 for the second.

Compared with A21U U32G G51C C61U, G10A C62U G67C is higher in yeast fitness: 0.541 for the first, 0.636 for the second.

Compared with G9A G38C C66U, U16G C49U G63A is higher in yeast fitness: no more than 0.5 for the first, 0.994 for the second.

First: U35C C46U A69U
Second: C33U G52A
The yeast fitness of the first is higher: 0.832 for the first, 0.58 for the second.

First: U2C A21U C30U
Second: A40G G48C
The yeast fitness of the first is lower: no more than 0.5 for the first, 0.866 for the second.

C29U C31A G38C and U2A C5G G63C G67C A69U cannot be ordered by yeast fitness: no more than 0.5 for the first, no more than 0.5 for the second.

Going from G12A C27U C30G C55U A57C to G18C C22G C31U U59A G63A, the yeast fitness falls from 0.547 to no more than 0.5.

C5U A21U U28C C30G A70U and A20G U32G G58C C61A A65U cannot be ordered by yeast fitness: no more than 0.5 for the first, no more than 0.5 for the second.

First: U3A U35A A42C
Second: U2C C34G U59A
The yeast fitness of the first is higher: 0.629 for the first, no more than 0.5 for the second.

Compared with C31U U32C C33U, C11U G39C is higher in yeast fitness: 0.667 for the first, 0.68 for the second.

First: A42C G63C A69C
Second: U2A A14G
The yeast fitness of the first is lower: no more than 0.5 for the first, 0.891 for the second.

U7A A20G A40U and G12A C31A G38C A65G cannot be ordered by yeast fitness: no more than 0.5 for the first, no more than 0.5 for the second.

First: C49A U64G A69C
Second: U3C C24G C49U C55G G58A
The yeast fitness of the first is higher: 0.592 for the first, 0.576 for the second.

G48C C61G A65U and A42G A45G U47C G51C cannot be ordered by yeast fitness: no more than 0.5 for the first, no more than 0.5 for the second.

First: A20U G63C
Second: C11G G23C C49A C66G
The yeast fitness of the first is higher: 0.649 for the first, no more than 0.5 for the second.

First: C29U U47C G67U A69U
Second: G23A G58C A70C
The yeast fitness of the first is lower: no more than 0.5 for the first, 0.582 for the second.

Going from C5G U35C C66U to C29A G50A, the yeast fitness rises from 0.546 to 0.678.

Compared with U8C G17C G58C, C27G U47A is higher in yeast fitness: no more than 0.5 for the first, 0.702 for the second.

First: A36U C46U
Second: A15C C34G U35G A36U U59A
The yeast fitness of the first is higher: 0.608 for the first, no more than 0.5 for the second.

G23C G51A C61G A69U and U2A U13A A20C G44C C66U cannot be ordered by yeast fitness: no more than 0.5 for the first, no more than 0.5 for the second.

Compared with U7C U32G C33G U59C, C46U U54C G56A is higher in yeast fitness: no more than 0.5 for the first, 0.642 for the second.

First: C11U A40C U53A
Second: U16C C55G
The yeast fitness of the first is lower: 0.586 for the first, 0.669 for the second.

G6C A57C A65U and U3G U8G U19A A69C cannot be ordered by yeast fitness: no more than 0.5 for the first, no more than 0.5 for the second.

Compared with C4A U7A A14G G17C, G38A U47A C55G is higher in yeast fitness: no more than 0.5 for the first, 0.658 for the second.

Compared with U3C C4U A21G C46A, A36U G39A is higher in yeast fitness: 0.628 for the first, 0.657 for the second.

Going from C22U C33U G52A to A20C C46A C49G, the yeast fitness falls from 0.566 to 0.548.

Compared with U8A U13A G18C C24G U32G G58U, G48C U59G is higher in yeast fitness: no more than 0.5 for the first, 0.722 for the second.

Compared with A20U G67A A70G, U19C A20C A43G C46A C55U A57U C61U is lower in yeast fitness: 0.882 for the first, 0.592 for the second.

U2A C11G A21G A65U and U7C G18A C22G C62U A70G cannot be ordered by yeast fitness: no more than 0.5 for the first, no more than 0.5 for the second.

Compared with A14G C22G, C29U C30A A37U A57C is lower in yeast fitness: 0.806 for the first, no more than 0.5 for the second.

U3G G6A A15G C34A A70G and C5G U53C A65C cannot be ordered by yeast fitness: no more than 0.5 for the first, no more than 0.5 for the second.

U28G A36G G51A and U32A U54A cannot be ordered by yeast fitness: no more than 0.5 for the first, no more than 0.5 for the second.

First: U13A A14C U19C U32A G63C
Second: A42C G63C
The yeast fitness of the first is lower: 0.64 for the first, 0.681 for the second.

Compared with C5A A57U, G6A G39A U53A is lower in yeast fitness: 0.669 for the first, no more than 0.5 for the second.

C27G G38C C62G C66U and C11U U35C U64A cannot be ordered by yeast fitness: no more than 0.5 for the first, no more than 0.5 for the second.

Going from A21G G48C to G10A A42C A43C, the yeast fitness falls from 1.01 to 0.612.

C33G A45G C55G G56C and C31G A40G A45C U53A cannot be ordered by yeast fitness: no more than 0.5 for the first, no more than 0.5 for the second.

First: U7C G39A
Second: C4U C31G U47C G48C
The yeast fitness of the first is higher: 0.913 for the first, no more than 0.5 for the second.

U28G U59A A70C and C5G C61G A69G cannot be ordered by yeast fitness: no more than 0.5 for the first, no more than 0.5 for the second.

C30G C33G C60G and U16A A20G C27U G41C C55U A69U cannot be ordered by yeast fitness: no more than 0.5 for the first, no more than 0.5 for the second.

Compared with G9A G17C C29G, A15C C49U is higher in yeast fitness: 0.567 for the first, 0.896 for the second.

First: C29A A45C C46U G51A G56A
Second: G51A U54C
The yeast fitness of the first is lower: no more than 0.5 for the first, 0.715 for the second.

C30U A45U A57C showed a yeast fitness of 0.566.
